Consider 2 molecules from ChEMBL document CHEMBL3085745, “Plakinamine M, a steroidal alkaloid from the marine sponge Corticium sp” (2013).

≈ marks a conversion by molar mass, not a printed value. Calls of active or inactive are those of the source. No cut-off for these calls is given here.

The subject of experiment [1] is Mycobacterium tuberculosis. Put plainly: Antimycobacterial activity against Mycobacterium tuberculosis H37Ra ATCC 25177 after 4 days by MTT assay. The format is functional. The conditions noted are these: H37Ra ATCC 25177, 96 h. The method in brief: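 Inoculum from a frozen bacterial pellet diluted into fresh medium to a final 5×10⁵ CFU/mL, dispensed onto compound in quadruplicate wells. DMSO-only wells served as negative control and rifampicin at 250 ng/mL as positive control. Incubated 4 days at 37 °C, then MTT added for a further 12 h. After subtracting media-only blanks, % inhibition = (1 − Σtest/Σcontrol)×100.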

A further experiment has as its system Staphylococcus aureus. Put plainly: Antibacterial activity against Staphylococcus aureus at 50 ug/mL. The experiment is classed as functional, organism-based.
For the next experiment, the system named is Escherichia coli. Description: Antibacterial activity against Escherichia coli at 50 ug/mL. The experiment is classed as functional, organism-based.
The test system of another experiment is Candida albicans. Put plainly: Antifungal activity against Candida albicans at 50 ug/mL. The format is functional, organism-based.
For another experiment, the system named is Bacillus subtilis. Put plainly: Antibacterial activity against Bacillus subtilis at 50 ug/mL. The experiment is classed as functional, organism-based.

In experiment [1], `CC(C)/C(=C\C[C@@H](C)[C@H]1CC[C@H]2C3=CC[C@H]4C[C@H](N(C)C)[C@@H](O)C[C@]4(C)[C@H]3CC[C@]12C)CCN(C)C` returned an MIC of 15.8 µg/mL (≈ 31.7 µM). Further, the result in the experiment on Staphylococcus aureus, in the experiment on Escherichia coli and with Bacillus subtilis was inactive. Moreover, the outcome in the experiment with Candida albicans was Active.
`CC(C)/C(=C\C[C@@H](C)[C@H]1CC[C@H]2C3=CC[C@H]4C[C@H](N(C)C)CC[C@]4(C)[C@H]3CC[C@]12C)CCN(C)C` displayed an MIC in experiment [1] of 3.6 µg/mL (≈ 7.46 µM). In addition, the result in the experiment with Staphylococcus aureus, in the experiment with Escherichia coli and with Bacillus subtilis was inactive. In addition, the outcome in the experiment with Candida albicans was Active.

As a reminder, the MIC is the least concentration at which growth counts as inhibited.
